Key:
[1] = […]; set-up: species or system SARS coronavirus Frankfurt 1; settings: Severe acute respiratory syndrome-related coronavirus, Vero C1008, 72 h
[2] = […] CHIKV LS3 infected in African green monkey Vero E6 cells assessed as reduction in virus-induced cytopathic effect measured after 96 hrs post-infection by MTS assay; settings: Chikungunya virus, LS3, Vero C1008, 96 h
Vero [3] = experiment: Cytotoxicity against African green monkey Vero cells assessed as reduction in cell viability measured after 72 hrs by MTS assay; assay type: cell-based; settings: chlorocebus sabaeus
In short: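 Uninfected Vero cells (20 000/well) were incubated with compound for 72 h, alongside MERS-CoV assays. Viability by MTS for 2–2.5 h, formaldehyde fixation, then A495 relative to untreated controls. Eight concentrations, quadruplicate; CC50 from nonlinear regression.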

[4] = (§1) Cytotoxicity against African green monkey Vero E6 cells assessed as reduction in cell viability measured after 72 hrs by MTS assay; assay type: cell-based, Vero C1008; settings: chlorocebus sabaeus, Vero E6 cells (Vero C1008)
In short: (§2)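 Uninfected Vero E6 cells (10 000/well) were exposed to compound for 72 h, in parallel with SARS-CoV CPE assays. Eight concentrations in quadruplicate; CC50 by nonlinear regression.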

[5] = […]; assay type: cell-based; settings: Middle East respiratory syndrome-related coronavirus, EMC/2012, Vero, 72 h
Vero [6] = experiment: Cytotoxicity against African green monkey Vero cells assessed as reduction in cell viability measured after 96 hrs by MTS assay; assay type: cell-based; settings: chlorocebus sabaeus
In short: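 Uninfected Vero CCL81 cells (5000/well) were treated for 96 h in parallel with ZIKV CPE assays. Eight concentrations, quadruplicate; CC50 by nonlinear regression.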

Vero C1008 = experiment: as §1; assay type: cell-based; settings: chlorocebus sabaeus, vero c1008, 72 h; in short: as §2
Adenosylhomocysteinase = Adenosylhomocysteinase (Homo sapiens, UniProt P23526); experiment: Inhibition of human placental SAH hydrolase expressed in Escherichia coli JM109 using SAH as substrate preincubated for 10 mins followed by SAH addition and measured after 20 mins by […] reagent-based spectrophotometric method
Chikungunya virus = experiment: Antiviral activity against CHIKV LS3 infected in African green monkey Vero E6 cells assessed as log reduction in viral titer measured after 30 hrs post infection by plaque assay; assay type: functional, Vero C1008
[7] = Selectivity index, ratio of CC50 for African green monkey Vero cells to EC50 for inhibition of RNA-dependent RNA polymerase in ZIKV SL0612 infected in African green monkey Vero cells assessed as reduction in virus-induced cytopathic effect; assay type: toxicity; settings: read-out: Ratio CC50/EC50
In short: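 Vero CCL81 cells (5000/well) received ZIKV at MOI 0.05 in compound-containing infection medium. MTS was read at 96 hpi (A495, relative to uninfected), with uninfected cells run in parallel for CC50. Eight concentrations, quadruplicate; nonlinear regression; SI = CC50/EC50.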

[8] = system: Middle East respiratory syndrome-related coronavirus; experiment: Antiviral activity against MERS-CoV EMC/2012 infected in African green monkey Vero cells assessed as log reduction in virus titre at >0.3 uM measured after 48 hrs viral infection by plaque assay; assay type: functional
[9] = Selectivity index, ratio of CC50 for African green monkey Vero E6 cells to EC50 for inhibition of RNA-dependent RNA polymerase in SARS-CoV Frankfurt1 infected in African green monkey Vero E6 cells assessed as reduction in virus-induced cytopathic effect; assay type: toxicity, Vero C1008; settings: read-out: Ratio CC50/EC50
[10] = Selectivity index, ratio of CC50 for African green monkey Vero cells to EC50 for inhibition of RNA-dependent RNA polymerase in MERS-CoV EMC/2012 infected in African green monkey Vero cells assessed as reduction in virus-induced cytopathic effect; assay type: toxicity; settings: read-out: Ratio CC50/EC50
Zika virus = experiment: Antiviral activity against ZIKV SL0612 infected in African green monkey Vero cells assessed as log reduction in viral titre up to 1.5 uM measured at 48 hrs post infection by plaque assay; assay type: functional
In short: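 Vero E6 cells (7.5 × 10^4/well) adhered overnight in DMEM/8% FCS. ZIKV infection was at MOI 1 for 2 h at 37 °C in EMEM/2% FCS with compound (0–1.5 μM), followed by washing and 48 h in compound-containing medium. Supernatant titre was read by plaque assay on Vero CCL81. Duplicates in two independent experiments (n = 4).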

[11] = Partition coefficient, log P of the compound in liquid/aqueous phase by pH-metric method; assay type: physicochemical; settings: octanol/water
[12] = Selectivity index, ratio of CC50 for African green monkey Vero E6 cells to EC50 for inhibition of RNA-dependent RNA polymerase in CHIKV LS3 infected in African green monkey Vero E6 cells assessed as reduction in virus-induced cytopathic effect; assay type: toxicity, Vero C1008; settings: read-out: Ratio CC50/EC50
In short: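 Vero E6 cells (5000/well) were infected with CHIKV at MOI 0.005 in EMEM/25 mM HEPES/2% FCS containing compound. CPE was read by MTS at 96 hpi (A495, relative to uninfected). Uninfected cells were tested in parallel for CC50. Eight concentrations, quadruplicate; EC50 and CC50 by nonlinear regression; SI = CC50/EC50.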

SARS-CoV = experiment: Antiviral activity against SARS-CoV Frankfurt1 infected in African green monkey Vero E6 cells assessed as log reduction in viral titre at >0.3 uM measured at 48 hrs post infection by plaque assay; assay type: functional, Severe acute respiratory syndrome-related coronavirus, Frankfurt 1, Vero C1008

Chain of Adenosylhomocysteinase (P23526 whole entry): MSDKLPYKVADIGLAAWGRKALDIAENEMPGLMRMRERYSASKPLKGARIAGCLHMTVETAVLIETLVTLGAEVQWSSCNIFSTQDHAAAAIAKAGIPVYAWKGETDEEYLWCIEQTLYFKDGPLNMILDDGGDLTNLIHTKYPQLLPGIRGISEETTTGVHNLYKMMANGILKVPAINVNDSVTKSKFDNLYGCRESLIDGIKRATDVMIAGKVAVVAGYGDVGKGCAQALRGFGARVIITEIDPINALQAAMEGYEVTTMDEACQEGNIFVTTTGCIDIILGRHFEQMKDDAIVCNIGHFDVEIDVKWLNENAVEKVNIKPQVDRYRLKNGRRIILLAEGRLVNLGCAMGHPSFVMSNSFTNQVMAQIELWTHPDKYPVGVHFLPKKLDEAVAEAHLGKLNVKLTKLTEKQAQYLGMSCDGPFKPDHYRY

In the case of `Nc1ncnc2c1ncn2[C@@H]1C[C@H](CO)[C@@H](O)[C@H]1O` [ARISTEROMYCIN], the EC50 [1] is reported as > 50 µM, the EC50 [2] is reported as 0.8 µM and the CC50 (Vero [3]) is reported as 2 µM. For the same molecule, the CC50 at 72 h [4] was 2.4 to 6.3 µM, the EC50 [5] was > 50 µM and the CC50 (Vero [6]) was 2.4 µM.

For `O=c1ccn([C@H]2[C@H](O)[C@H](O)[C@@H](CO)C2(F)F)c(=O)[nH]1`, the EC50 [1] was > 100 µM, the EC50 [2] was > 100 µM and the CC50 (Vero [3]) was > 50 µM. The CC50 (Vero C1008) was > 100 µM, the IC50 (Adenosylhomocysteinase) was > 100 µM and the EC50 [5] was > 50 µM. For the same molecule, the CC50 (Vero [6]) was > 100 µM.

In the case of `O=c1ccn([C@H]2[C@H](O)[C@H](O)[C@@H](CO)[C@H]2F)c(=O)[nH]1`, the EC50 [1] is reported as > 100 µM, the EC50 [2] is reported as > 100 µM and the CC50 (Vero C1008) is reported as > 100 µM. The IC50 (Adenosylhomocysteinase) was > 100 µM and the EC50 [5] was > 100 µM.

For `Nc1ccn([C@H]2[C@H](O)[C@H](O)[C@@H](CO)C2(F)F)c(=O)n1`, the EC50 [1] was > 100 µM, the EC50 [2] was > 100 µM and the CC50 (Vero [3]) was > 50 µM. The CC50 (Vero C1008) was > 100 µM, the IC50 (Adenosylhomocysteinase) was > 100 µM and the EC50 [5] was > 50 µM. For the same molecule, the CC50 (Vero [6]) was > 100 µM.

With `Nc1ncnc2c1ncn2[C@H]1[C@H](O)[C@H](O)[C@@H](CO)C1(F)F` the FC (Chikungunya virus) was >2, the EC50 [1] was 0.5 µM and the EC50 [2] was 0.13 µM. For the same molecule, the CC50 (Vero [3]) was 3.2 µM, the selectivity ratio [7] was > 9.6 and the FC [8] was 2.5. It also gave a CC50 at 72 h [4] of 1.25 to 5.9 µM, an IC50 (Adenosylhomocysteinase) of 1.06 µM and a selectivity ratio [9] of 11.8. For the same molecule, the selectivity ratio [10] was 16, the FC (Zika virus) was 1 and the logP [11] was 0.02. The selectivity ratio [12] was > 9.6, the EC50 [5] was 0.2 µM and the CC50 (Vero [6]) was > 2.5 µM. For the same molecule, the FC (SARS-CoV) was 1.5.

In the case of `CC(C)OC(=O)[C@H](C)N[P@](=O)(OC[C@@H]1[C@@H](O)[C@@H](O)[C@H](n2ccc(=O)[nH]c2=O)[C@@H]1F)Oc1ccccc1`, the EC50 [1] is reported as > 100 µM, the EC50 [2] is reported as > 100 µM and the CC50 (Vero [3]) is reported as > 50 µM. The CC50 (Vero C1008) was > 100 µM, the IC50 (Adenosylhomocysteinase) was > 100 µM and the EC50 [5] was > 50 µM. The CC50 (Vero [6]) was > 100 µM.

For `Nc1ccn([C@H]2[C@H](O)[C@H](O)[C@@H](CO)[C@H]2F)c(=O)n1`, the EC50 [1] was > 100 µM, the EC50 [2] was > 100 µM and the CC50 (Vero [3]) was > 100 µM. For the same molecule, the CC50 (Vero C1008) was > 100 µM, the IC50 (Adenosylhomocysteinase) was > 100 µM and the EC50 [5] was > 100 µM. The CC50 (Vero [6]) was > 100 µM.

In the case of `O=c1ccn([C@H]2[C@H](O)[C@H](O)[C@@H](CO)[C@@H]2F)c(=O)[nH]1`, the EC50 [1] is reported as > 100 µM, the EC50 [2] is reported as > 100 µM and the CC50 (Vero [3]) is reported as > 100 µM. The IC50 (Adenosylhomocysteinase) was > 100 µM, the EC50 [5] was > 100 µM and the CC50 (Vero [6]) was > 100 µM.

In the case of `CC(C)OC(=O)[C@H](C)N[P@](=O)(OC[C@@H]1[C@@H](O)[C@@H](O)[C@H](n2ccc(=O)[nH]c2=O)C1(F)F)Oc1ccccc1`, the EC50 [1] is reported as > 100 µM, the EC50 [2] is reported as > 100 µM and the CC50 (Vero [3]) is reported as > 50 µM. The CC50 (Vero C1008) was > 100 µM, the IC50 (Adenosylhomocysteinase) was > 100 µM and the EC50 [5] was > 50 µM. The CC50 (Vero [6]) was > 100 µM.

In the case of `CNc1ncnc2c1ncn2[C@H]1[C@H](O)[C@H](O)[C@@H](CO)C1(F)F`, the EC50 [1] is reported as > 100 µM, the EC50 [2] is reported as > 100 µM and the CC50 (Vero [3]) is reported as 12.5 µM. The CC50 (Vero C1008) was > 100 µM, the IC50 (Adenosylhomocysteinase) was 0.76 µM and the EC50 [5] was > 50 µM. The CC50 (Vero [6]) was > 100 µM.

In the case of `Nc1ncnc2c1ncn2[C@H]1[C@H](O)[C@H](O)[C@@H](CO)[C@@H]1F`, the EC50 [2] is reported as 0.53 µM.

For `Nc1ncnc2c1ncn2[C@H]1[C@H](O)[C@H](O)[C@@H](CO)[C@H]1F`, the EC50 [2] was > 100 µM, the CC50 (Vero [3]) was 0.6 µM and the CC50 at 72 h [4] was > 100 µM. The EC50 [5] was 0.2 µM.

For `CNc1ncnc2c1ncn2[C@H]1[C@H](O)[C@H](O)[C@@H](CO)[C@H]1F`, the EC50 [1] was > 100 µM, the EC50 [2] was > 100 µM and the CC50 (Vero [3]) was > 50 µM. The CC50 (Vero C1008) was > 100 µM, the IC50 (Adenosylhomocysteinase) was 4.39 µM and the EC50 [5] was > 50 µM. The CC50 (Vero [6]) was > 100 µM.

With `CC(C)OC(=O)[C@H](C)N[P@](=O)(OC[C@@H]1[C@@H](O)[C@@H](O)[C@H](n2cnc3c(N)ncnc32)C1(F)F)Oc1ccccc1` the EC50 [1] was 6.8 µM, the EC50 [2] was 1.95 µM and the CC50 (Vero [3]) was > 50 µM. The selectivity ratio [7] was > 14.3, the CC50 at 72 h [4] was 12.5 to 25 µM and the IC50 (Adenosylhomocysteinase) was > 100 µM. For the same molecule, the selectivity ratio [9] was > 3.7, the selectivity ratio [12] was > 6.4 and the EC50 [5] was 9.3 µM. The CC50 (Vero [6]) was > 25 µM.
